According to ChEMBL document CHEMBL2016484, “In vitro growth inhibition of human cancer cells by novel honokiol analogs” (Bioorg Med Chem, 2012):
The source made the active and inactive calls. The calls are words filed in the database; no cut-off is given here.

Columns and labels:
UACC-903 [1] = assay: Cytotoxicity against human UACC-903 cells after 24 hrs by MTS assay; format: functional, cell-based; conditions: for IC50: UACC-903, 24 h
UACC-903 [2] = assay: Cytotoxicity against human UACC-903 cells after 72 hrs by MTS assay; format: functional, cell-based; conditions: for IC50: UACC-903, 72 h
A549 [3] = assay: Cytotoxicity against human A549 cells after 24 hrs by MTS assay; format: functional, cell-based; conditions: for IC50: A549, 24 h
A549 [4] = assay: Cytotoxicity against human A549 cells after 72 hrs by MTS assay; format: functional, cell-based; conditions: for IC50: A549, 72 h
HT-29 [5] = assay: Cytotoxicity against human HT-29 cells after 24 hrs by MTS assay; format: functional, cell-based; conditions: for IC50: HT-29, 24 h
HT-29 [6] = assay: Cytotoxicity against human HT-29 cells after 72 hrs by MTS assay; format: functional, cell-based; conditions: for IC50: HT-29, 72 h
UACC-903 [7] = assay: Cytotoxicity against human UACC-903 cells by MTS assay; format: functional, cell-based; conditions: TDE = time-dependent effect
A549 [8] = assay: Cytotoxicity against human A549 cells by MTS assay; format: functional, cell-based; conditions: TDE = time-dependent effect
HT-29 [9] = assay: Cytotoxicity against human HT-29 cells by MTS assay; format: functional, cell-based; conditions: TDE = time-dependent effect
A549 [10] = assay: Cell cycle arrest in synchronized human A549 cells assessed as accumulation at G1/G0 phase at 0.5 uM after 48 hrs by propidium iodide staining-based flow cytometric analysis (reference value: 40.6 +/- 4.6%); format: functional
A549 [11] = assay: Cell cycle arrest in synchronized human A549 cells assessed as accumulation at G1/G0 phase at 2.5 uM after 48 hrs by propidium iodide staining-based flow cytometric analysis (reference value: 40.6 +/- 4.6%); format: functional
A549 [12] = assay: Cell cycle arrest in synchronized human A549 cells assessed as accumulation at G1/G0 phase at 10 uM after 48 hrs by propidium iodide staining-based flow cytometric analysis (reference value: 40.6 +/- 4.6%); format: functional
A549 [13] = assay: Cell cycle arrest in synchronized human A549 cells assessed as accumulation at S phase at 0.5 uM after 48 hrs by propidium iodide staining-based flow cytometric analysis (reference value: 41.2 +/- 3.1%); format: functional
A549 [14] = assay: Cell cycle arrest in synchronized human A549 cells assessed as accumulation at S phase at 2.5 uM after 48 hrs by propidium iodide staining-based flow cytometric analysis (reference value: 41.2 +/- 3.1%); format: functional
A549 [15] = assay: Cell cycle arrest in synchronized human A549 cells assessed as accumulation at S phase at 10 uM after 48 hrs by propidium iodide staining-based flow cytometric analysis (reference value: 41.2 +/- 3.1%); format: functional
A549 [16] = assay: Cell cycle arrest in synchronized human A549 cells assessed as accumulation at G2/M phase at 0.5 uM after 48 hrs by propidium iodide staining-based flow cytometric analysis (reference value: 18.2 +/- 2.1%); format: functional
A549 [17] = assay: Cell cycle arrest in synchronized human A549 cells assessed as accumulation at G2/M phase at 2.5 uM after 48 hrs by propidium iodide staining-based flow cytometric analysis (reference value: 18.2 +/- 2.1%); format: functional
A549 [18] = assay: Cell cycle arrest in synchronized human A549 cells assessed as accumulation at G2/M phase at 10 uM after 48 hrs by propidium iodide staining-based flow cytometric analysis (reference value: 18.2 +/- 2.1%); format: functional
A549 [19] = assay: Decrease in Cdk1 protein level in synchronized human A549 cells after 18 hrs by Western blot analysis; format: functional, cell-based
Method in brief: (§1)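 A549 cells synchronized with nocodazole (0.5 μg/ml, 15 h), then treated with compound (0, 0.5, 1.0, 2.0, 5.0 μM; final DMSO 0.2%) for 18 h at 37 °C. RIPA lysates with protease inhibitors, 40 μg protein on 12% SDS-PAGE, probed with rabbit polyclonal anti-human CDK1 or cyclin B1, ECL detection, densitometry; three experiments on different passages.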

A549 [20] = assay: Decrease in cyclin B1 protein level in synchronized human A549 cells after 18 hrs by Western blot analysis; format: functional, cell-based; method in brief: as §1
A549 [21] = assay: Cell cycle arrest in synchronized human A549 cells assessed as accumulation at S phase after 48 hrs by propidium iodide staining-based flow cytometric analysis; format: functional
A549 [22] = assay: Cell cycle arrest in synchronized human A549 cells assessed as accumulation at G2/M phase after 48 hrs by propidium iodide staining-based flow cytometric analysis; format: functional
A549 [23] = assay: Decrease in Cdk1 protein level in synchronized human A549 cells at 2 uM after 18 hrs by Western blot analysis; format: functional, cell-based; method in brief: as §1
A549 [24] = assay: Decrease in cyclin B1 protein level in synchronized human A549 cells at 2 uM after 18 hrs by Western blot analysis; format: functional, cell-based; method in brief: as §1
A549 [25] = assay: Decrease in Cdk1 protein level in synchronized human A549 cells at 5 uM after 18 hrs by Western blot analysis; format: functional, cell-based; method in brief: as §1
A549 [26] = assay: Decrease in cyclin B1 protein level in synchronized human A549 cells at 5 uM after 18 hrs by Western blot analysis; format: functional, cell-based; method in brief: as §1

| SMILES | growth inhibition (GI) (UACC-903 [1]) | IC50 (UACC-903 [1]) [µM] | growth inhibition (GI) (UACC-903 [2]) | IC50 (UACC-903 [2]) [µM] | growth inhibition (GI) (A549 [3]) | IC50 (A549 [3]) [µM] | growth inhibition (GI) (A549 [4]) | IC50 (A549 [4]) [µM] | growth inhibition (GI) (HT-29 [5]) | IC50 (HT-29 [5]) [µM] | growth inhibition (GI) (HT-29 [6]) | IC50 (HT-29 [6]) [µM] | growth inhibition (GI) (UACC-903 [7]) | growth inhibition (GI) (A549 [8]) | growth inhibition (GI) (HT-29 [9]) | Activity (A549 [10]) [%] | Activity (A549 [11]) [%] | Activity (A549 [12]) [%] | Activity (A549 [13]) [%] | Activity (A549 [14]) [%] | further results |
| --- | --- | --- | --- | --- | --- | --- | --- | --- | --- | --- | --- | --- | --- | --- | --- | --- | --- | --- | --- | --- | --- |
| C=CCc1ccc(O)c(-c2cccc(CC=C)c2O)c1 | Dose-dependent effect | 22.3 | Dose-dependent effect | 17.4 | Dose-dependent effect | 2.04 | Dose-dependent effect | 1.08 | Dose-dependent effect | 17.4 | Dose-dependent effect | 12.4 | tde | tde | tde |  |  |  |  |  |  |
| C=CCc1ccc(O)c(-c2ccc(O)c(CC=C)c2)c1 [HONOKIOL] | Dose-dependent effect | 7.45 | Dose-dependent effect | 5.1 | Dose-dependent effect | 12.5 | Dose-dependent effect | 7.75 | Dose-dependent effect | 23.9 | Dose-dependent effect | 13.2 | tde | tde | tde | 50.5 | 61.1 | 72.9 | 37.9 | 28.1 | Activity (A549 [15]): 21.7%; Activity (A549 [16]): 11.6%; Activity (A549 [17]): 10.8%; Activity (A549 [18]): 5.4%; Activity (A549 [19]): Dose-dependent effect; Activity (A549 [20]): Dose-dependent effect |
| C=CCc1ccc(O)c(-c2ccc(OC)c(CC=C)c2)c1 [METHYLHONOKIOL] | Dose-dependent effect | 37.7 | Dose-dependent effect | 24.1 | Dose-dependent effect | 1.56 | Dose-dependent effect | 1.24 | Dose-dependent effect | 22.4 | Dose-dependent effect | 14.1 | tde | tde | tde |  |  |  |  |  |  |
| C=CCc1cc(-c2cccc(CC=C)c2O)ccc1OC | Dose-dependent effect | 29 | Dose-dependent effect | 24.7 | Dose-dependent effect | 11.3 | Dose-dependent effect | 6.28 | Dose-dependent effect | 16.2 | Dose-dependent effect | 11.5 | tde | tde | tde |  |  |  |  |  |  |
| C=CCc1cc(-c2ccc(OC)c(CC=C)c2)c(O)c(-c2ccc(OC)c(CC=C)c2)c1 | Dose-dependent effect | 3.94 | Dose-dependent effect | 2.93 | Dose-dependent effect | 1.74 | Dose-dependent effect | 1.25 | Dose-dependent effect | 16.9 | Dose-dependent effect | 11.4 | tde | tde | tde |  |  |  |  |  |  |
| C=CCc1cc(Br)c(O)c(-c2ccc(OC)c(CC=C)c2)c1 | Dose-dependent effect | 2.98 | Dose-dependent effect | 1.29 | Dose-dependent effect | 1.73 | Dose-dependent effect | 1.04 | Dose-dependent effect | 3.99 | Dose-dependent effect | 1.87 | tde | tde | tde | 55.8 | 63.1 | 76.4 | 32.8 | 30.6 | Activity (A549 [15]): 20.7%; Activity (A549 [16]): 11.4%; Activity (A549 [17]): 6.3%; Activity (A549 [18]): 3%; Activity (A549 [21]): Dose-dependent effect; Activity (A549 [22]): Dose-dependent effect; Activity (A549 [19]): Dose-dependent effect; Activity (A549 [20]): Dose-dependent effect; Activity (A549 [23]): Active; Activity (A549 [24]): Active; Activity (A549 [25]): Active; Activity (A549 [26]): Active |
| C=CCc1cc(-c2ccc(OC)c(CC=C)c2)ccc1O | Dose-dependent effect | 3.05 | Dose-dependent effect | 1.39 | Dose-dependent effect | 2.47 | Dose-dependent effect | 1.99 | Dose-dependent effect | 3.19 | Dose-dependent effect | 2 | tde | tde | tde | 69.8 | 75.7 | 82.8 | 23 | 20.2 | Activity (A549 [15]): 14.3%; Activity (A549 [16]): 7.2%; Activity (A549 [17]): 4.2%; Activity (A549 [18]): 2.8%; Activity (A549 [21]): Dose-dependent effect; Activity (A549 [22]): Dose-dependent effect; Activity (A549 [19]): Dose-dependent effect; Activity (A549 [20]): Dose-dependent effect; Activity (A549 [23]): Active; Activity (A549 [24]): Active; Activity (A549 [25]): Active; Activity (A549 [26]): Active |
